A selection: hits, their analogues and other compounds. The true share with any hit is near 3.9%.
APP 5'UTR act – APP 5'UTR luciferase reporter activation. SH-SY5Y APP 5'UTR luciferase reporter, luminescence; zero percent = DMSO vehicle wells. activation, % at 2 µM. 1% of 190,000 active;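 active = activation above a set limit, based on mean plus 3 SD of controls, cut at about 140% in these data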
STAT3 activator – activators of IL-6 induced STAT3 signaling; activation (% of control), % at 5.6 µM; 0.91% of 190,000 active; U3A cells, IL-6 STAT3-luciferase reporter, luminescence; 100% = signal with IL-6 EC80 alone;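 active = activation above the screen-wide mean of compound activation plus 3 SD, cut at about 130% in these data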;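 note: 0% = background luminescence of wells with medium and substrate only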
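system = STAT3-luciferase reporter U3A cells | reagent = IL-6 stimulus at 33 ng/mL final | timing = 1 h compound pre-exposure, 6 h IL-6 stimulation, 37 °C | measured by = luminescence | evaluation = % activation versus median of IL-6-stimulated wells | control set = IL-6-only wells as 100% reference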
STAT1 activator – increases IFN-gamma driven STAT1 reporter signal; NIH 3T3 STAT1-luciferase reporter, luminescence; 100% = IFN-gamma alone, no compound; activation (% of control), % at 5.5 µM; 2.6% of 200,000 active; AID 932;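 active = activation above the screen-wide mean activation plus 3 SD, cut at about 130% in these data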;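 note: raw ratio to IFN-gamma control signal so 100% means no change and 0% no light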
STAT1 blocker – STAT1 signaling inhibition; NIH 3T3 STAT1-luciferase reporter, IFN-gamma, luminescence; 0.35% of 200,000 active; inhibition, % at 5.5 µM;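 active = inhibition above a set limit, the mean inhibition across all tested compounds plus 3 SD, cut at about 34% in these data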;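 note: 0% = IFN-gamma with DMSO and 100% = IFN-gamma with 300 µM nifuroxazide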
Pf gamet viab – inhibitors of late stage P. falciparum gametocyte viability | P. falciparum stage V gametocytes, ATP luminescence, 24 h | inhibition, % at 10.9 µM | 0.065% of 150,000 active;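 active = inhibition above the mean plus 3 SD of compounds within the control limits, set per campaign, cut at about 38% in these data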;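 note: 0% = DMSO wells and 100% = medium only without gametocytes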
NF-kB neuron act – compounds increasing NF-kB expression in human neuronal cells. NF-kB reporter expression; active compounds read high. fold change at 12.5 µM. 1.6% of 190,000 active; in the data active = fold change above about 3.3
An asterisk follows results filed as active; · = no result given.

SMILES	APP 5'UTR act	STAT3 activator	STAT1 activator	STAT1 blocker	Pf gamet viab	NF-kB neuron act
O=C1Nc2ccccc2S/C1=C/NCc1ccccc1Cl	0.0	92.2	96.7	3.2	4.9	1.45
COc1ccc(-c2nc(-c3ccncc3)no2)cc1OC	78.1	117.5	132.0*	-32.5	2.4	1.08
CC(C)[C@@H](CSc1ccccc1)N1CCN(Cc2ccccc2)CCC1=O	·	·	·	·	-17.7	·
CCOc1ccc(CC(=O)NNC(=O)/C=C/C(=O)O)cc1	·	·	·	·	-29.1	·
N/C(=N\OC(=O)/C=C/c1ccccc1)c1ccccn1	160.5*	77.9	110.1	-12.4	5.0	1.14
COc1ccc(-c2cc(-c3ccccc3)c(C#N)c(S(C)=O)n2)cc1 (stereo not given)	·	109.5	104.6	-5.0	-14.7	3.58*
Cc1cccnc1Nc1nc(-c2ccc(O)c(O)c2)cs1	39.3	87.9	129.6*	-32.2	-20.1	3.58*
COc1cccc2c1C(=O)c1c(O)c3c(c(O)c1C2=O)C[C@@](O)(C(=O)CO)C[C@@H]3O[C@H]1C[C@H](N)[C@H](O)[C@H](C)O1	-94.6	142.1*	264.6*	-181.0	·	3.76*
COC(=O)c1ccc2nc(NC(=O)C(C)(C)C)sc2c1	107.6	15.8	30.5	73.8*	·	1.06
Cc1cc(=O)n2[nH]c(SCc3c(F)cccc3Cl)nc2n1	·	·	·	·	14.9	·
Cc1ccc(Cn2c(C(C)Nc3nc(C)cs3)nc3cc(Cl)c(Cl)cc32)cc1 (stereo not given)	·	·	·	·	-10.5	·
CCC(CC)c1nnc(NC(=O)CCNC(=O)c2ccccc2Cl)s1	-3.9	107.9	99.3	0.6	-6.7	1.07
COC(=O)c1[nH]c(=O)c2ccccc2c1OCc1ccccc1	0.1	98.9	98.5	1.6	9.4	3.75*
OC(CN1CC=C(/C=C/c2ccc(Br)cc2)CC1)c1ccccc1 (stereo not given)	·	·	·	·	8.5	·
COc1ccc(/C=N/NC(=O)c2sccc2C)c2ccccc12	·	·	·	·	2.2	·
O=C(N/N=C\c1ccc(Oc2ccccc2)cc1)c1csnn1	4.8	91.3	137.3*	-39.8	8.8	7.46*
C=CCC1(C#N)C(SC)=NC2=C(C(=O)CC(C)(C)C2)C1c1ccc(Br)cc1 (stereo not given)	-7.4	104.0	94.9	5.7	-25.1	0.56
CCN(CC)C(=O)c1cc2sc3ccccc3c2s1	76.3	87.2	141.6*	-44.7	·	2.71
COc1ccc(/C(C)=N/Nc2ccccc2Cl)c(O)c1	·	·	·	·	3.9	·
C=CCn1c(-c2ccc(OC)cc2)csc1=Nc1c(C)n(C)n(-c2ccccc2)c1=O	2.4	99.2	94.5	6.0	15.6	0.69
Brc1ccc(-c2nc(-c3cccnc3)no2)o1	37.8	91.8	131.5*	-34.6	·	1.25
Cc1ccc2sc(-c3ccc(NC(=O)CCN4C(=O)c5ccccc5C4=O)cc3)nc2c1	161.8*	101.8	149.9*	-55.0	-0.1	2.7
COc1cc2ccccc2cc1C(=O)NCC(c1cccs1)N(C)C (stereo not given)	33.4	103.8	124.0	-28.3	-28.2	1.97
CC(C)(C)NC(=O)C[n+]1ccc(C(N)=O)cc1	5.8	101.7	92.0	7.5	-1.6	6.24*
CCOc1ccc(N/C=C/C(=O)c2ccc(OC)c(OC)c2)cc1	·	·	·	·	9.8	·
SMILES	APP 5'UTR act	STAT3 activator	STAT1 activator	STAT1 blocker	Pf gamet viab	NF-kB neuron act
C/C(=N\NC(=O)c1nc2ccccn2c1C)c1ccco1	-2.9	101.8	136.2*	-39.4	-0.7	0.97
Cc1ccc(-c2cc(NC(=O)c3ccccc3[N+](=O)[O-])n[nH]2)cc1	·	·	·	·	4.8	·
C/C(=N\NC(=O)c1c(Cl)cnn1C)c1ccc(NC(=O)c2ccncc2)cc1	7.8	87.4	104.3	-4.8	·	0.74
Cc1ccc2nc(-c3ccc(NC(=O)COC(=O)c4cncc(Br)c4)cc3)sc2c1	152.5*	97.7	143.6*	-48.1	-6.6	6.48*
Brc1ccc(-c2nc(-c3ccccc3)no2)o1	143.0*	114.1	149.2*	-53.4	-4.8	4.13*
COc1ccc(OCc2cccc(C(=O)Nc3cc(C)on3)c2)cc1	66.4	44.2	52.9	58.0*	-14.3	2.67
O=c1oc(Nc2ccccc2Cl)nc2ccccc12	48.5	82.0	123.4	-28.1	·	2.41
Cc1cnc(C(=O)Nc2ccc(F)cc2)cn1	53.6	102.7	113.4	-14.9	18.3	1.71
O=C1Nc2ccccc2N(O)N1c1ccc(S(=O)(=O)N2CCOCC2)cc1	-9.7	97.6	95.6	4.9	6.1	1.04
COc1ccc(-c2noc(-c3ccoc3C)n2)cc1OC	61.0	92.7	142.6*	-45.5	-2.3	3.58*
O=c1c(-c2nc3ccccc3s2)cccn1Cc1ccc(Cl)c(Cl)c1	10.7	99.7	99.4	0.7	-2.7	3.48*
COc1cccc(OCc2nc3ncc(Br)cc3[nH]2)c1	1.9	113.8	120.5	-22.4	·	1.47
CC1CCCCC1NC(=O)CN1C(=O)CSc2cc(S(=O)(=O)N3CCCCCC3)ccc21 (stereo not given)	-16.5	106.2	97.0	3.3	2.3	1.05
O=C(O)c1ccc(N/N=C/c2ccc3c(c2)OCO3)cc1	-31.0	33.5	13.2	93.1*	-33.3	0.66
CCN(CC)C(=O)Cn1cc(C(=O)C(=O)NCc2ccco2)c2ccccc21	-9.7	102.9	98.2	1.8	·	1.11
CCNC(=S)NNC(=O)c1cc(-c2ccc(OC)cc2)nc2ccccc12	103.3	36.9	81.5	20.9	·	4.12*
O=C(c1cccc([N+](=O)[O-])c1)c1cc2ccccc2o1	18.9	86.9	108.7	-9.8	-2.2	1.85
O=C(NC1=NCCS1)c1ccc([N+](=O)[O-])cc1Cl	3.9	97.2	104.4	-4.8	-2.2	1.37
CCOC(=O)CSc1ccc(C(=O)Nc2ccc(OC)cc2)cn1	-4.2	90.2	98.2	-1.3	·	1.12
C/C(=N\Nc1cccc2cccnc12)c1ccccn1	271.6*	48.1	60.5	41.3*	·	0.97
COc1ccc(/C=C/C(=O)OCC(=O)NCc2ccco2)c(OC)c1	0.4	109.8	101.7	-2.2	·	1.08
Cc1ccc(Cc2nc(-c3ccccn3)no2)cc1	117.4	89.3	126.7	-29.3	6.5	2.55
Cc1cc(C)c(S(=O)(=O)NC2CC(C)(C)NC(C)(C)C2)cc1Br	·	·	·	·	8.7	·
CCCOc1ccc(-c2csc3nc[nH]c(=O)c23)cc1	·	·	·	·	-19.3	·
CC1CCN(c2ccccc2NC(=O)c2ccc(C#N)cc2F)CC1	16.8	92.7	104.9	-5.2	·	1.73
SMILES	APP 5'UTR act	STAT3 activator	STAT1 activator	STAT1 blocker	Pf gamet viab	NF-kB neuron act
COc1cc(NC(=O)c2cc3ccccc3o2)c(OC)cc1Cl	-15.4	153.8*	99.2	0.9	2.6	1.13
Nc1c(C(=O)Nc2ccccc2F)sc2nc(-c3ccco3)ccc12	140.5*	85.1	121.0	-22.8	·	0.56
COC(=O)c1ccc(OCC(=O)c2ccccc2)cc1	116.1	95.9	138.9*	-42.0	·	4.14*
Cc1ccc(C(=O)NC2CCCCC2)cc1	69.7	106.9	139.0*	-42.7	12.4	3.05
O=C(COC(=O)c1cccs1)c1ccc2ccccc2c1	51.1	104.3	123.3	-25.2	-1.9	1.9
c1ccc(-c2noc(-c3cccc4ccccc34)n2)nc1	80.7	93.5	107.1	0.5	-25.1	2.52

Compound activity as filed in PubChem.
